≈ marks a conversion by molar mass, not a printed value.
Key:
Staphylococcus aureus [1] = assay: Antibacterial activity against methicillin-resistant Staphylococcus aureus ATCC BAA-44 after overnight incubation by broth microdilution assay in presence of 4 ug/ml amoxicillin and 2 ug/ml clavulanic acid; type: functional
How it was run: (§1)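 Resensitization screen: compound from a 5 mg/mL DMSO stock, 2-fold serially diluted in MHB from 32 μg/mL final. Antibiotic was held at its CLSI-susceptible level: amoxicillin/clavulanic acid 4/2 μg/mL, cefazolin 8 μg/mL, meropenem 4 μg/mL. Final MRSA inoculum OD600 0.001, overnight at 37 °C with shaking. MRC was the concentration giving no visible overnight growth.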

Staphylococcus aureus [2] = assay: Antibacterial activity against methicillin-resistant Staphylococcus aureus ATCC BAA-44 after overnight incubation by broth microdilution assay in presence of 8 ug/ml cefazolin; type: functional; how it was run: as §1
Staphylococcus aureus [3] = assay: Antibacterial activity against methicillin-resistant Staphylococcus aureus ATCC 33592 after overnight incubation by broth microdilution assay in presence of 4 ug/ml meropenem; type: functional; how it was run: as §1
[4] = Cytotoxicity against human HeLa cells after 24 hrs by CellTiter-Glo assay; type: cell-based
How it was run: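 HeLa cells seeded at 20 000 cells/well in DMEM with 10% FCS and 1% penicillin/streptomycin, grown 16 h at 37 °C, 5% CO2. Medium renewed, then compound added in DMSO to final 0.5–32 μg/mL, triplicate series. After 24 h at 37 °C, plates equilibrated to room temperature and viability read by CellTiter-Glo luminescence.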

Staphylococcus aureus [5] = assay: Antibacterial activity against methicillin-resistant Staphylococcus aureus ATCC BAA-44 after 18 hrs by broth microdilution assay; type: functional; conditions: ATCC BAA-44, 18 h
How it was run: (§2)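 Day culture (OD600 0.15–0.4) diluted to OD600 0.002, then 2-fold on plating for a final inoculum of OD600 0.001. Plates were incubated at 37 °C with shaking for 18 h before reading growth.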

Staphylococcus aureus [6] = assay: Antibacterial activity against methicillin-resistant Staphylococcus aureus ATCC 33592 after 18 hrs by broth microdilution assay; type: functional; conditions: ATCC 33592, 18 h; how it was run: as §2
Staphylococcus aureus [7] = assay: Antibacterial activity against methicillin-sensitive Staphylococcus aureus ATCC 25923 after 18 hrs by broth microdilution assay; type: functional; conditions: ATCC 25923, 18 h
How it was run: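 CLSI broth microdilution in Mueller–Hinton broth. Day culture (OD600 0.15–0.4) diluted to OD600 0.002, then 2-fold on addition to wells, giving a final inoculum of OD600 0.001.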

Staphylococcus aureus [8] = assay: Antibacterial activity against methicillin-resistant Staphylococcus aureus ATCC BAA-44 after 18 hrs by checkerboard test in presence of amoxicillin/clavulanic acid; type: functional
How it was run: (§3)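 Checkerboard synergy test in MHB, plates in duplicate. Compound was 2-fold diluted across the rows (8 to 0.016 μg/mL). […] Final inoculum OD600 0.001, 37 °C with shaking, 18 h. FICI was taken as FICA + FICB, each the MIC in combination over the MIC alone.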

Staphylococcus aureus [9] = assay: Antibacterial activity against methicillin-resistant Staphylococcus aureus ATCC BAA-44 after 18 hrs by checkerboard test in presence of cefazolin; type: functional; how it was run: as §3
Staphylococcus aureus [10] = assay: Antibacterial activity against methicillin-resistant Staphylococcus aureus ATCC 33592 after 18 hrs by checkerboard test in presence of meropenem; type: functional; how it was run: as §3
[11] = Hemolytic activity in human RBC at 64 ug/ml after 1 hr relative to control; type: ADME, cell-based, Erythrocyte; conditions: red blood cells, read-out: Activity
How it was run: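 Freshly drawn heparinized human blood centrifuged; RBCs washed three times in D-PBS and diluted to 1% of original pellet volume. Compound in DMSO added to final 64, 16 and 4 μg/mL. Incubated at 37 °C for 1 h with shaking, then centrifuged; supernatant hemoglobin read at 415 nm. Percent hemolysis taken against 1% Triton X-100 (100%) with DMSO as negative control. Triplicate; run within 3 h of the draw.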

[12] = Ratio of hemolytic activity in human RBC to antibacterial activity against methicillin-resistant Staphylococcus aureus ATCC BAA-44 in presence of 4 ug/ml amoxicillin and 2 ug/ml clavulanic acid
[13] = Ratio of hemolytic activity in human RBC to antibacterial activity against methicillin-resistant Staphylococcus aureus ATCC BAA-44 in presence of 8 ug/ml cefazolin
[14] = Ratio of hemolytic activity in human RBC to antibacterial activity against methicillin-resistant Staphylococcus aureus ATCC 33592 in presence of 4 ug/ml meropenem

SMILES | MRC (Staphylococcus aureus [1]) [µg/mL] | MRC (Staphylococcus aureus [2]) [µg/mL] | MRC (Staphylococcus aureus [3]) [µg/mL] | GI50 at 24 h [4] [µg/mL] | further results
C=C1CCC[C@@H]2Nc3ccc(Br)cc3[C@]12CCNS(=O)(=O)c1ccc(Br)cc1 | 4 | 4 | 8 | 40 (≈ 76 µM) | –
C=C1CCC[C@@H]2Nc3ccc(Br)cc3[C@]12CCNS(=O)(=O)c1ccc(Cl)c(Cl)c1 | 4 | 2 | 4 | 12.8 (≈ 24.8 µM) | –
C=C1CCC[C@@H]2Nc3ccc(Br)cc3[C@]12CCNS(=O)(=O)c1ccc(NC(C)=O)cc1 | >32 | >32 | 32 | – | –
C=C1CCC[C@@H]2Nc3ccc(Br)cc3[C@]12CCNS(=O)(=O)c1ccc([N+](=O)[O-])cc1 | >32 | >32 | >32 | – | –
C=C1CCC[C@@H]2Nc3c(F)cc(Br)cc3[C@]12CCNS(=O)(=O)c1ccc(OC)cc1 | 8 | 4 | 8 | 49 (≈ 98.9 µM) | –
C=C1CCC[C@@H]2Nc3c(F)cc(Br)cc3[C@]12CCNS(=O)(=O)c1ccc(C)cc1 | 4 | 4 | 4 | 22 (≈ 45.9 µM) | –
C=C1CCC[C@@H]2Nc3c(F)cc(Br)cc3[C@]12CCNS(=O)(=O)c1ccc(F)cc1 | 4 | 4 | 4 | 18.3 (≈ 37.9 µM) | –
C=C1CCC[C@@H]2Nc3c(F)cc(Br)cc3[C@]12CCNS(=O)(=O)c1ccc(Br)cc1 | 1 | 1 | 1 | 22 (≈ 40.4 µM) | MIC (Staphylococcus aureus [5]): > 64 µg/mL; MIC (Staphylococcus aureus [6]): > 64 µg/mL; MIC (Staphylococcus aureus [7]): > 64 µg/mL; fractional inhibitory concentration index (FICI) (Staphylococcus aureus [8]): 0.0315; fractional inhibitory concentration index (FICI) (Staphylococcus aureus [9]): 0.0156; fractional inhibitory concentration index (FICI) (Staphylococcus aureus [10]): 0.0315; hemolysis at 1 h, 64 ug/ml [11]: < 2%; Ratio [12]: 64; Ratio [13]: 64; Ratio [14]: 64
C=C1CCC[C@@H]2Nc3c(F)cc(Br)cc3[C@]12CCNS(=O)(=O)c1ccc(I)cc1 | 4 | 2 | 4 | 19.6 (≈ 33.1 µM) | –
C=C1CCC[C@@H]2Nc3c(F)cc(Br)cc3[C@]12CCNS(=O)(=O)c1ccc(Cl)c(Cl)c1 | 4 | 4 | 4 | 31 (≈ 58 µM) | –
C=C1CCC[C@@H]2Nc3c(F)cc(Br)cc3[C@]12CCNS(=O)(=O)c1ccc(NC(C)=O)cc1 | 32 | 32 | 16 | 32 (≈ 61.3 µM) | –
C=C1CCC[C@@H]2Nc3c(F)cc(Br)cc3[C@]12CCNS(=O)(=O)c1ccc(C#N)cc1 | 8 | 4 | 4 | 17 (≈ 34.7 µM) | –
C=C1CCC[C@@H]2Nc3c(F)cc(Br)cc3[C@]12CCNS(=O)(=O)c1ccc(C(F)(F)F)cc1 | 4 | 4 | 4 | 8.7 (≈ 16.3 µM) | –

Reference: ChEMBL document CHEMBL3259770, “Structure-activity relationship studies of the tricyclic indoline resistance-modifying agent” (J Med Chem, 2014)
